Data taken from ChEMBL document CHEMBL1124368 (J Med Chem, 1989).

What was measured:
Mus musculus [1] = assay: Tumor volume in 16 days after tumor implantation at a dose of 3.125 mg/kg/day of compound; assay type: functional
Procedure, shortened: (§1)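 10⁶ M5076 reticulum cell sarcoma cells were injected im into the left leg of female BDF₁ mice, five per group, on day 0. Compound in 10–20% DMSO/arachis oil was dosed ip daily on days 1–17. Tumor volumes (mm³) were recorded on days 12, 16, 20 and 24 after implantation, with NM marking a tumor that could not be measured.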

Mus musculus [2] = assay: Mean of weight gain from day 0 to day 24 at a dose of 25 mg/kg/day of compound; assay type: functional; parameters: unit not given here
Procedure, shortened: (§2)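 M5076 reticulum cell sarcoma: 10⁶ cells implanted im into the left leg of female BDF₁ mice (groups of five) on day 0. Drug in 10–20% DMSO in arachis oil was given ip daily on days 1–17. Weight change is the mean weight gain from day 0 to day 24.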

Dihydrofolate reductase = molecular target: T1, Dihydrofolate reductase (Rattus norvegicus, UniProt Q920D2); assay: In vitro inhibitory concentration against rat liver dihydrofolate reductase(DHFR); conditions: read-out: I50
T1 sequence (Q920D2 whole entry): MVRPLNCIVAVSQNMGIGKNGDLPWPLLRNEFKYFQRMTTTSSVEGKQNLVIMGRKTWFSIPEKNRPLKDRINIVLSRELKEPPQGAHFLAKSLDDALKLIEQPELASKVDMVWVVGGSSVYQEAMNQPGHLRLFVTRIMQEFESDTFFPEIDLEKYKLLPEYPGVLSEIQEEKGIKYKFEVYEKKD
Procedure, shortened: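 Partially purified rat liver DHFR, prepared by the Bertino and Fischer method, assayed spectrophotometrically at 340 nm. I50 is the final inhibitor concentration that cuts the reaction rate to 50% of the uninhibited rate. […] Inhibitors were dissolved in 0.1 M HCl or 95% ethanol.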

Mus musculus [3] = assay: Ratio of tumor volume of test(T) animals compared to control(C) animals x 100 T/C(%)] at a dose of 6.25 mg/kg/day; assay type: functional
Procedure, shortened: (§3)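 M5076 reticulum cell sarcoma: 10⁶ cells implanted im into the left leg of female BDF₁ mice (groups of five) on day 0. Treatment was ip, daily on days 1–17, in 10–20% DMSO in arachis oil. T/C% is treated tumor volume over control tumor volume × 100.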

Mus musculus [4] = assay: Mean of weight gain from day 0 to day 24 at a dose of 3.125 mg/kg/day of compound; assay type: functional; parameters: unit not given here; procedure, shortened: as §2
Mus musculus [5] = assay: Tumor volume in 20 days after tumor implantation at a dose of 6.25 mg/kg/day of compound; assay type: functional; procedure, shortened: as §1
Mus musculus [6] = assay: Mean of weight gain from day 0 to day 24 at a dose of 6.25 mg/kg/day; assay type: functional; parameters: unit not given here; procedure, shortened: as §2
Mus musculus [7] = assay: Tumor volume in 24 days after tumor implantation at a dose of 6.25 mg/kg/day; assay type: functional; procedure, shortened: as §1
Mus musculus [8] = assay: Ratio of tumor volume of test(T) animals compared to control(C) animals x 100 T/C(%)] at a dose of 12.50 mg/kg/day; assay type: functional; procedure, shortened: as §3
Mus musculus [9] = assay: Tumor volume in 24 days after tumor implantation at a dose of 12.5 mg/kg/day; assay type: functional; procedure, shortened: as §1
Mus musculus [10] = assay: Ratio of tumor volume of test(T) animals compared to control(C) animals x 100 T/C(%)] at a dose of 3.125 mg/kg/day; assay type: functional; procedure, shortened: as §3
Mus musculus [11] = assay: Tumor volume in 20 days after tumor implantation at a dose of 3.125 mg/kg/day; assay type: functional; procedure, shortened: as §1
Mus musculus [12] = assay: Tumor volume in 24 days after tumor implantation at a dose of 3.125 mg/kg/day; assay type: functional; procedure, shortened: as §1
Mus musculus [13] = assay: Mean of weight gain from day 0 to day 24 at a dose of 12.5 mg/kg/day of compound; assay type: functional; parameters: unit not given here; procedure, shortened: as §2
Mus musculus [14] = assay: Ratio of tumor volume of test(T) animals compared to control(C) animals x 100 T/C(%)] at a dose of 25 mg/kg/day; assay type: functional; procedure, shortened: as §3
Mus musculus [15] = assay: Tumor volume in 16 days after tumor implantation at a dose of 50 mg/kg/day of compound; NM=Tumor not measurable; assay type: functional, organism-based; procedure, shortened: as §1
Mus musculus [16] = assay: Tumor volume in 24 days after tumor implantation at a dose of 25 mg/kg/day of compound; assay type: functional; procedure, shortened: as §1
Mus musculus [17] = assay: Number of survivors versus treated on day 24 at a dose of 12.5 mg/kg/day of compound; Tumor not measurable; assay type: functional, organism-based
Mus musculus [18] = assay: Number of survivors versus treated on day 24 at a dose of 6.25 mg/kg/day of compound; Tumor not measurable; assay type: functional, organism-based
Mus musculus [19] = assay: Tumor volume in 20 days after tumor implantation at a dose of 3.125 mg/kg/day of compound; NM=tumor not measureable; assay type: functional, organism-based; procedure, shortened: as §1
Mus musculus [20] = assay: Number of survivors versus treated on day 24 at a dose of 6.25 mg/kg/day of compound; none of them survived(0/5); assay type: functional
Mus musculus [21] = assay: Tumor volume in 24 days after tumor implantation at a dose of 3.125 mg/kg/day of compound; NM=tumor not measureable; assay type: functional, organism-based; procedure, shortened: as §1
Mus musculus [22] = assay: Tumor volume in 12 days after tumor implantation at a dose of 3.125 mg/kg/day of compound; NM=tumor not measureable.; assay type: functional, organism-based; procedure, shortened: as §1
Mus musculus [23] = assay: Number of survivors treated on day 24 at a dose of 25 mg/kg/day of compound expressed as ratio of (test/control); none of them survived(0/5); assay type: functional
Mus musculus [24] = assay: Tumor volume in 16 days after tumor implantation at a dose of 3.125 mg/kg/day of compound; NM=tumor not measureable; assay type: functional, organism-based; procedure, shortened: as §1
Mus musculus [25] = assay: Ratio of tumor volume of test(T) animals compared to control(C) animals x 100 T/C(%)] at a dose of 3.125 mg/kg/day of compound; maximal activity for this system.; assay type: organism-based; conditions: in vivo; procedure, shortened: as §3
Mus musculus [26] = assay: Mean of weight gain from day 0 to day 24 at a dose of 3.125 mg/kg/day of compound (maximum activity noticed); assay type: functional; procedure, shortened: as §2
Mus musculus [27] = assay: Number of survivors versus treated on day 24 at a dose of 12.5 mg/kg/day of compound; none of them survived(0/5); assay type: functional

Compound	Weight change (Mus musculus [2])	IC50 (Dihydrofolate reductase)	Antitumor activity (Mus musculus [3])	Weight change (Mus musculus [4])	Weight change (Mus musculus [6])	Tumor volume (Mus musculus [7])	Antitumor activity (Mus musculus [8])	Tumor volume (Mus musculus [9])	Antitumor activity (Mus musculus [10])	Tumor volume (Mus musculus [11])	Tumor volume (Mus musculus [12])	Weight change (Mus musculus [13])	Antitumor activity (Mus musculus [14])	other results
CCc1nc(N)nc(N)c1-c1ccc(NCc2ccc(OC)cc2)c([N+](=O)[O-])c1	0.2	0.02 µM	30%	4.1	3.6	875 mm**3	21%	636 mm**3	50%	831 mm**3	1482 mm**3	2.3	<8%	Tumor volume (Mus musculus [1]): 306 mm**3; Tumor volume (Mus musculus [5]): 416 mm**3
CCc1nc(N)nc(N)c1-c1ccc([N+](=O)[O-])c(NCc2ccccc2)c1	–	9.2 µM	–	–	–	–	–	–	–	–	–	–	–	–
CCc1nc(N)nc(N)c1-c1ccc(N2CCCCC2)c(N)c1	–	> 25 µM	–	–	–	–	–	–	–	–	–	–	–	–
CCc1nc(N)nc(N)c1-c1ccc(N2CCN(C)CC2)c([N+](=O)[O-])c1	–	3.9 µM	–	–	–	–	–	–	–	–	–	–	–	–
CCc1nc(N)nc(N)c1-c1ccc(NCc2ccc(C(F)(F)F)cc2)c([N+](=O)[O-])c1	6.2	–	20%	3.4	2.3	454 mm**3	12%	265 mm**3	40%	627 mm**3	948 mm**3	2	<8%	Tumor volume (Mus musculus [1]): 291 mm**3
CCc1nc(N)nc(N)c1-c1ccc(N2CCCC2)c(N)c1	–	> 25 µM	–	–	–	–	–	–	–	–	–	–	–	–
CCc1nc(N)nc(N)c1-c1ccc(NC)c([N+](=O)[O-])c1	2.1	–	35%	4.3	3.3	805 mm**3	20%	462 mm**3	61%	822 mm**3	1407 mm**3	2.1	10%	Tumor volume (Mus musculus [15]): Not measurable; Tumor volume (Mus musculus [5]): 640 mm**3; Tumor volume (Mus musculus [16]): 220 mm**3
CCc1nc(N)nc(N)c1-c1ccc(N(CC)Cc2ccccc2)c(N)c1	–	4 µM	–	–	–	–	–	–	–	–	–	–	–	–
CCc1nc(N)nc(N)c1-c1ccc(N(C)Cc2ccccc2)c(N)c1	–	0.1 µM	–	–	–	–	–	–	–	–	–	–	–	–
CCc1nc(N)nc(N)c1-c1ccc(N2CCNCC2)c(N)c1	–	> 25 µM	–	–	–	–	–	–	–	–	–	–	–	–
CCc1nc(N)nc(N)c1-c1ccc(N2CCOCC2)c([N+](=O)[O-])c1	–	8 µM	–	–	–	–	–	–	–	–	–	–	–	–
CCc1nc(N)nc(N)c1-c1ccc(N(CC)Cc2ccccc2)c([N+](=O)[O-])c1	0.8	–	31%	2.3	1.6	854 mm**3	12%	316 mm**3	50%	698 mm**3	1375 mm**3	1.1	<8%	Survivors (Mus musculus [17]): Not measurable; Survivors (Mus musculus [18]): Not measurable; Tumor volume (Mus musculus [5]): 492 mm**3
Cc1nc(N)nc(N)c1-c1ccc(Cl)c(Cl)c1 [METOPRINE]	–	–	–	–	–	–	–	–	–	–	–	–	–	Tumor volume (Mus musculus [19]): Not measurable; Survivors (Mus musculus [20]): 0; Tumor volume (Mus musculus [21]): Not measurable; Tumor volume (Mus musculus [22]): Not measurable; Survivors (Mus musculus [23]): 0; Tumor volume (Mus musculus [24]): Not measurable; T/C (Mus musculus [25]): < 8%; Weight change (Mus musculus [26]): 4.9; Survivors (Mus musculus [27]): 0
